In ChEMBL document CHEMBL1128396, “Synthesis and biological evaluation of a series of new parenteral optically active 3-[[(N-alkylpyridinium-4'-yl)thio]methyl]-2-oxaisocephems” (1995):

Tests used:
Format in all cases: functional
Escherichia coli = assay: Antibacterial activity was determined against Escherichia coli NIHJ JC-2 (Gram-negative)
Procedure, shortened: (§1)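 2-fold agar dilution on Müller-Hinton agar. Overnight broth cultures were diluted to about 10^6 CFU/mL, and 10^4 CFU/spot was applied to plates with graded drug concentrations. Plates were incubated 18 h at 37 °C.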

[1] = tested on: Staphylococcus epidermidis; assay: Antibacterial activity was determined against Staphylococcus epidermidis ATCC 12228 (Gram-positive); procedure, shortened: as §1
Staphylococcus aureus [2] = assay: Antibacterial activity was determined against Methicillin-resistant Staphylococcus aureus (MRSA) 5038 (Gram-positive)
Enterococcus faecalis = assay: Antibacterial activity was determined against Enterococcus faecalis ATCC 21212 (Gram-positive); procedure, shortened: as §1
Serratia marcescens = assay: Antibacterial activity was determined against Serratia marcescens ATCC 12648 (Gram-negative); procedure, shortened: as §1
Pseudomonas aeruginosa = assay: Antibacterial activity was determined against Pseudomonas aeruginosa ATCC 10145 (Gram-negative); procedure, shortened: as §1
Klebsiella pneumoniae = assay: Antibacterial activity was determined against Klebsiella pneumoniae NCTC 9632 (Gram-negative); procedure, shortened: as §1
Staphylococcus aureus [3] = assay: Antibacterial activity was determined against Staphylococcus aureus FDA 209P (Gram-positive); procedure, shortened: as §1
Mus musculus [4] = assay: Antibacterial activity was determined against MRSA 5129 at a challenge dose of 1.38*10e8 (cells/mouse) administered subcutaneously; settings: sc
Procedure, shortened: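 Male ICR mice (~20 g, 10 per dose group) were challenged intraperitoneally with 0.5 mL of about 10-100 times the LD50. Inoculum was an overnight 37 °C tryptic soy broth culture suspended in fresh broth with 5% gastric mucin. Various subcutaneous doses were given 1 h post-infection. Survivors were counted on day 7, and ED50 with 95% confidence limits was derived by probit.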

Mus musculus [5] = assay: Antibacterial activity was determined against MRSA 5038 at a challenge dose of 1.00*10e7 (cells/mouse) administered subcutaneously; settings: sc
Procedure, shortened: (§2)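 Cultures were grown overnight at 37 °C in tryptic soy broth (S. aureus, MRSA, E. faecalis) or Müller-Hinton broth (E. coli, S. pneumoniae). Graded doses were given subcutaneously 1 h post-infection. ED50 was calculated by probit from day-7 survival, with 95% confidence limits.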

Staphylococcus aureus [6] = assay: […] was determined against MRSA 5129
Mus musculus [7] = assay: Antibacterial activity was determined against Escherichia coli 29 at a challenge dose of 1.35*10e6 (cells/mouse) administered subcutaneously; settings: sc; procedure, shortened: as §2
Mus musculus [8] = assay: Antibacterial activity was determined against Staphylococcus aureus Smith at a challenge dose of 1.32*10e7 (cells/mouse) (sc) administered; procedure, shortened: as §2
Mus musculus [9] = assay: Antibacterial activity was determined against Staphylococcus aureus Smith at a challenge dose of 1.32*10e7 (cells/mouse) administered subcutaneously; settings: sc; procedure, shortened: as §2

Compound	MIC (Escherichia coli) [µg/mL]	MIC [1] [µg/mL]	MIC (Staphylococcus aureus [2]) [µg/mL]	MIC (Enterococcus faecalis) [µg/mL]	MIC (Serratia marcescens) [µg/mL]	MIC (Pseudomonas aeruginosa) [µg/mL]	MIC (Klebsiella pneumoniae) [µg/mL]	MIC (Staphylococcus aureus [3]) [µg/mL]	ED50 (Mus musculus [4]) [mg/kg]	ED50 (Mus musculus [5]) [mg/kg]	MIC (Staphylococcus aureus [6]) [µg/mL]	ED50 (Mus musculus [7]) [mg/kg]	ED50 (Mus musculus [8]) [mg/kg]	ED50 (Mus musculus [9]) [mg/kg]
CC(C)=CC[n+]1ccc(SCC2=C(C(=O)O)N3C(=O)[C@@H](NC(=O)/C(=N\OC4CCCC4)c4csc(N)n4)[C@H]3CO2)cc1.O=S(=O)([O-])O	0.78	0.2	12.5	1.56	1.56	12.5	0.78	0.2	–	–	–	–	–	–
C[n+]1ccc(SCC2=C(C(=O)O)N3C(=O)[C@@H](NC(=O)/C(=N\OC4CCCC4)c4csc(N)n4)[C@H]3CO2)cc1.O=S(=O)([O-])O	0.39	0.05	3.13	1.56	1.56	6.25	0.2	0.05	3.91	3.4	6.25	0.09	0.08	–
Nc1nc(/C(=N/OC2CCCC2)C(=O)N[C@@H]2C(=O)N3C(C(=O)O)=C(CSc4cc[n+](CC(=O)c5ccccc5)cc4)OC[C@H]23)cs1.O=S(=O)([O-])O	1.56	0.39	12.5	1.56	3.13	25	1.56	0.2	–	–	–	–	–	–
Nc1nc(/C(=N/OC2CCCC2)C(=O)N[C@@H]2C(=O)N3C(C(=O)O)=C(CSc4cc[n+](CC(=O)N5CCOCC5)cc4)OC[C@H]23)cs1.O=S(=O)([O-])O	0.78	0.2	12.5	1.56	1.56	6.25	0.78	0.2	–	–	–	–	–	–
C#CC[n+]1ccc(SCC2=C(C(=O)O)N3C(=O)[C@@H](NC(=O)/C(=N\OC4CCCC4)c4csc(N)n4)[C@H]3CO2)cc1.O=S(=O)([O-])O	0.39	0.1	6.25	1.56	1.56	6.25	0.39	0.2	–	–	–	–	–	–
N#CC[n+]1ccc(SCC2=C(C(=O)O)N3C(=O)[C@@H](NC(=O)/C(=N\OC4CCCC4)c4csc(N)n4)[C@H]3CO2)cc1.O=S(=O)([O-])O	0.39	0.2	12.5	1.56	1.56	6.25	0.39	0.2	–	–	–	–	–	–
CC(=O)C[n+]1ccc(SCC2=C(C(=O)O)N3C(=O)[C@@H](NC(=O)/C(=N\OC4CCCC4)c4csc(N)n4)[C@H]3CO2)cc1.O=S(=O)([O-])O	0.39	0.2	6.25	0.78	0.78	6.25	0.39	0.2	–	2.76	–	–	–	0.18
CNC(=O)C[n+]1ccc(SCC2=C(C(=O)O)N3C(=O)[C@@H](NC(=O)/C(=N\OC4CCCC4)c4csc(N)n4)[C@H]3CO2)cc1.O=S(=O)([O-])O	0.78	0.2	6.25	1.56	1.56	12.5	0.39	0.2	–	2.27	–	–	–	0.18
CC(C)(C)C(=O)C[n+]1ccc(SCC2=C(C(=O)O)N3C(=O)[C@@H](NC(=O)/C(=N\OC4CCCC4)c4csc(N)n4)[C@H]3CO2)cc1.O=S(=O)([O-])O	1.56	0.39	6.25	1.56	3.13	25	1.56	0.2	–	–	–	–	–	–
